Experiment: Antagonist activity at CXCR2 expressed in 7w CHO cells co-expressing human recombinant APP 751 assessed as inhibition of gamma-secretase-mediated amyloid beta42 production; call rule not given here
Type: functional, cell-based

| SMILES | IC50 |
| --- | --- |
| CCc1cccc(C(C)CC)c1NC(=O)Nc1ccc([N+](=O)[O-])cc1O (stereo not given) | 15 µM |
| CCC(C)c1ccccc1NC(=O)Nc1ccc([N+](=O)[O-])cc1O (stereo not given) | 1 µM |

Experiment: Antagonist activity at CXCR2 expressed in 7w CHO cells assessed as inhibition of GROalpha-mediated intracellular calcium mobilization by […] fluorescence assay
Type: functional, cell-based
How it was run: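 Adherent 7w cells (CHO stably expressing human APP751), grown to ~100% confluency in 96-well plates, loaded with […] dye for 1 h at 37 °C. Compounds were added from DMSO stocks in 1X HBSS (1% DMSO final) at ≥9 concentrations (10–100,000 nM), n = 8 each. GROα (33 nM final) followed 15 s later. Peak calcium was read at Ex/Em 494/516, and data were fitted to a 4-parameter sigmoid; three experiments.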

| SMILES | IC50 |
| --- | --- |
| O=C(Nc1ccc([N+](=O)[O-])cc1O)Nc1cc(Cl)ccc1Cl | Active |
| COc1cc([N+](=O)[O-])ccc1NC(=O)Nc1ccccc1F | Active |
| CC(C)c1ccccc1NC(=O)Nc1ccc([N+](=O)[O-])cc1O | Active |
| O=C(Nc1ccc([N+](=O)[O-])cc1O)Nc1ccccc1F | Active |
| O=C(Nc1ccc([N+](=O)[O-])cc1O)Nc1ccccc1Cl | Active |

Experiment: Antagonist activity at CXCR2 expressed in 7w CHO cells co-expressing human recombinant APP 751 assessed as inhibition of gamma-secretase-mediated amyloid beta40 production

| SMILES | IC50 |
| --- | --- |
| O=C(Nc1ccc([N+](=O)[O-])cc1)Nc1ccccc1F | 30 µM |
| O=C(Nc1ccc([N+](=O)[O-])cc1O)Nc1ccc(F)cc1F | 15 µM |
| Cc1ccc(NC(=O)Nc2ccc([N+](=O)[O-])cc2O)cc1C | 15 µM |
| CCc1ccccc1NC(=O)Nc1ccc([N+](=O)[O-])cc1O | 0.09 µM |
| CC(C)c1cccc(C(C)C)c1NC(=O)Nc1ccc([N+](=O)[O-])cc1O | 8 µM |
| CCc1cccc(C(C)C)c1NC(=O)Nc1ccc([N+](=O)[O-])cc1O | 3 µM |
| O=C(Nc1ccc([N+](=O)[O-])cc1O)Nc1cc(Cl)ccc1Cl | 0.5 µM |
| Cc1cc(C)cc(NC(=O)Nc2ccc([N+](=O)[O-])cc2O)c1 | 2 µM |
| O=C(Nc1ccc(F)c(F)c1)Nc1ccc([N+](=O)[O-])cc1O | 8 µM |
| COc1cc([N+](=O)[O-])ccc1NC(=O)Nc1ccccc1F | 5 µM |
| CC(C)c1ccccc1NC(=O)Nc1ccc([N+](=O)[O-])cc1O | 0.3 µM |
| O=C(Nc1ccc([N+](=O)[O-])cc1O)Nc1ccc(Cl)cc1Cl | 0.3 µM |
| O=C(Nc1ccc([N+](=O)[O-])cc1O)Nc1ccc(Cl)c(Cl)c1Cl | 3 µM |
| O=C(Nc1ccc([N+](=O)[O-])cc1O)Nc1cc(Cl)c(Cl)cc1Cl | 3 µM |
| Cc1ccc(NC(=O)Nc2ccc([N+](=O)[O-])cc2O)c(C)c1 | 3 µM |
| CCCc1ccccc1NC(=O)Nc1ccc([N+](=O)[O-])cc1O | 0.1 µM |
| O=C(Nc1ccccc1)Nc1ccc([N+](=O)[O-])cc1O | 12 µM |
| O=C(Nc1ccc([N+](=O)[O-])cc1O)Nc1ccc(Br)cc1Br | 0.8 µM |

| SMILES | IC50 |
| --- | --- |
| CCc1ccc(NC(=O)Nc2ccc([N+](=O)[O-])cc2O)cc1 | 3 µM |
| O=C(Nc1ccc([N+](=O)[O-])cc1O)Nc1c(F)cc(F)cc1F | 15 µM |
| O=C(Nc1ccc([N+](=O)[O-])cc1O)Nc1ccc(F)c(F)c1F | 8 µM |
| O=C(Nc1ccc([N+](=O)[O-])cc1O)Nc1ccccc1F | 10 µM |
| O=C(Nc1cc(F)c(F)c(F)c1)Nc1ccc([N+](=O)[O-])cc1O | 8 µM |
| O=C(Nc1ccc(Cl)c(Cl)c1)Nc1ccc([N+](=O)[O-])cc1O | 0.7 µM |
| Cc1ccc(C)c(NC(=O)Nc2ccc([N+](=O)[O-])cc2O)c1 | 10 µM |
| COc1ccc(NC(=O)Nc2ccccc2F)c([N+](=O)[O-])c1 | 10 µM |
| O=C(Nc1ccc([N+](=O)[O-])cc1O)Nc1ccccc1Cl | 0.6 µM |
| Cc1cccc(C(C)C)c1NC(=O)Nc1ccc([N+](=O)[O-])cc1O | 5 µM |
| O=C(Nc1ccc([N+](=O)[O-])cc1O)Nc1cc(F)c(F)cc1F | 10 µM |
| COc1cc([N+](=O)[O-])ccc1NC(=O)Nc1cccc(F)c1 | 12 µM |
| O=C(Nc1ccc([N+](=O)[O-])cc1O)Nc1ccccc1Br | 0.5 µM |
| CCc1cccc(NC(=O)Nc2ccc([N+](=O)[O-])cc2O)c1 | 4 µM |
| CCc1cccc(C)c1NC(=O)Nc1ccc([N+](=O)[O-])cc1O | 7 µM |
| Cc1ccccc1NC(=O)Nc1ccc([N+](=O)[O-])cc1O | 2 µM |
| CC(C)(C)c1ccccc1NC(=O)Nc1ccc([N+](=O)[O-])cc1O | 15 µM |
| CCCc1ccc(NC(=O)Nc2ccc([N+](=O)[O-])cc2O)cc1 | 4 µM |

Experiment: Antagonist activity at CXCR2 expressed in 7w CHO cells co-expressing human recombinant APP 751 assessed as inhibition of gamma-secretase-mediated amyloid beta40 production at 100 uM

| SMILES | IC50 |
| --- | --- |
| O=C(Nc1ccccc1O)Nc1ccccc1Cl | Not Active |
| O=C(Nc1ccccc1F)Nc1ccc(O)cc1[N+](=O)[O-] | Not Active |
| COc1cc([N+](=O)[O-])ccc1NC(=O)Nc1ccccc1 | Not Active |
| COc1cc([N+](=O)[O-])ccc1NC(=O)Nc1ccccc1Cl | Not Active |
| COc1cc([N+](=O)[O-])ccc1NC(=O)Nc1ccccc1Br | Not Active |
| O=C(Nc1ccccc1)Nc1ccccc1Br | Not Active |
| O=C(Nc1ccccc1O)Nc1ccccc1Br | Not Active |
